A word on the apparent Kd: it is the concentration giving half-maximal binding under the conditions of the assay.

The values that follow come from the EternaBench riboswitch data.

This data set relates to MS2 coat protein. Put plainly: apparent Kd, MS2 coat protein; higher = weaker binding; RNA-MaP array; FMN 200 µM where present. In outline: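 The apparent Kd comes from binding curves fitted cluster by cluster, filtered, and summarised as a median. Those curves followed SNAP-549-labelled MS2 coat protein from 0.7 or 1.5 nM, doubling to 3 µM, on Illumina sequencing-chip clusters where stalled E. coli RNA polymerase had transcribed the designs, without and then with constant ligand. The buffer was 100 mM Tris-HCl pH 7.5, 80 mM KCl, 4 mM MgCl2, BSA, DTT, yeast tRNA and Tween-20, and green signal was normalised to red-channel RNA signal and control-cluster median Fmax.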

The mark [1] stands for this setting: designed as: ON switch for flavin mononucleotide, no ligand.
[2] abbreviates: ligand present: flavin mononucleotide, designed as: ON switch for flavin mononucleotide.
Where [3] appears, read: designed as: OFF switch for flavin mononucleotide, no ligand.
The mark [4] stands for this setting: ligand present: flavin mononucleotide, designed as: OFF switch for flavin mononucleotide.

For the sequence “CCACGUCACAUUUACAUGAGGAUCACCCAUGUCGAAAGACAUGAGGAUAUGCUACCUAAUUGGUAGCAGAAGGCAUGGACGUGG”, the “apparent Kd” value under setting [1] is 203 nM and the “apparent Kd” value under setting [2] is 284 nM.

Consider “CUUUUAUAAUAGAAGGUAGACUUUAAGUGGAUCACCCAUGUGUUGGUACUAAGGAUAUGUAGUAACAUGAGGAUCACCCAUGUU”, for which the “apparent Kd” value is, setting by setting: under setting [1], 20.5 nM; under setting [2], 16.9 nM.

Regarding “AAAUACCUUGUGAUCAGCGUAACAUGAGGAUCACCCAUGUUGCAGGAUAUCGAACCCAGUCAGUACGAGAAGGGCAAUAGUGUU”, the “apparent Kd” value was 7.16 nM under setting [3] and 11.6 nM under setting [4].

For “GGAUAGGACAGAGGAUAUACGUGCUAGAGACACUAGCAAAAUUUCCUCACAUGAGGAUCACCCAUGUAGAAGGCUGUCCUAUCG”, the “apparent Kd” value reads like this: under setting [3], 15.4 nM; under setting [4], 405 nM.

As for “UAAAUAUUAAAAGGAUAUUCAUACCGGAAACGGACAUGAGGAUCACCCAUGUGGCGAAAGCCUUGGGAGAAGGUAUUAUAAAAU”, the “apparent Kd” value was 333 nM under setting [1] and 248 nM under setting [2].

For “GGUGGAAGCACAGGAUAUGUUGAUUUUAUGGUGUUACAUGAGGAUCACCCAUGUCCGCGAUUCUAACAGAAGGGUGCAUGGAUG”, the “apparent Kd” value is, setting by setting: under setting [1], 543 nM; under setting [2], 59.9 nM.

As to “GUAAGUACGAGAGGAUAUUGACAUGAGGAUCACCCAUGUAUUUGGGAGUGUUCACUGAAUUCUUACGAGAAGGCUUGUACAUAC”, the “apparent Kd” value is, setting by setting: under setting [3], 221 nM; under setting [4], 220 nM.

For “UGAUAGGACAGAGGAUAUGCCGAUAGGAUCUACUAUCGAAGAAUCCUCACAUGAGGAUCACCCAUGUAGAAGGCUGUCCUAUCC”, the “apparent Kd” value is, setting by setting: under setting [3], 8.68 nM; under setting [4], 39.5 nM.

Turning to “GUGUACAGAGGAUAUACUGGAGCUAGGAAACUAGCAACCUCACAUGAGGAUCACCCAUGUAGAAGGCUGUACAC”, the “apparent Kd” value runs as follows: under setting [3], 402 nM; under setting [4], 25.8 nM.

As for “CUCGAGUUAGGAUAUCGAACGUAACAAGCGGGAACUCCCGCCGAGAAGGAACAUGAGGAUCACCCAUGUGAAAA”, the “apparent Kd” value under setting [3] turned out to be 23.2 nM and the “apparent Kd” value under setting [4] was found to be 22.2 nM.

Take “UACCGCGACAACACGGUAUCACAUGAGGAUCACCCAUGUUCACAGGAUAUGCGAUAGCCAACGAAGCAGAAGGGUGAUUACUUA”: the “apparent Kd” value stood at 37.3 nM under setting [1] and 263 nM under setting [2].

For the sequence “GGUCCAUUAUGAGGAUAUGGCACCUUAUUGGUGCCAGAAGGCAUAUGUCUUCACAUGAGGAUCACCCAUGUAAUAAAUUGGACC”, the “apparent Kd” value reads like this: under setting [1], 17.4 nM; under setting [2], 19.5 nM.

On to “GGGCUGUCAGGAUAUUGAUCGUGAUCGGAAAUGAUCGUGAUCGAGAAGGGACAUGAGGAUCACCCAUGUGGCCC”, for which the “apparent Kd” value runs as follows: under setting [3], 30.8 nM; under setting [4], 33 nM.

Regarding “UUUGUUUAUGCAGGAUAUUGUAUUUUAUUACAUCAAGAAGGGCAUUACAUGAGGAUCACCCAUGUUAUCUUAUGGUUAACUAGU”, the “apparent Kd” value is, setting by setting: under setting [3], 20.8 nM; under setting [4], 21.3 nM.

In the case of “GGCGUUCGCACAGGAUAUGCAUUAGACAUGAGGAUCACCCAUGUAGGCUAAGCAGAAGGGUGGGUGUGUCUAAGGAAAUUCUUC”, the “apparent Kd” value under setting [1] was found to be 172 nM and the “apparent Kd” value under setting [2] was found to be 42.4 nM.

“AGCCCUAAUGUCAGGAUAUGCAUCCUUAAUGGACGGCAGAAGGGACAUGAGGAUCACCCAUGUAAAUAGAAAUU”: the “apparent Kd” value was 34.8 nM under setting [3] and 146 nM under setting [4].

Regarding “CCACCUCCUGAGGAUAUUGCAUCACCCGACUGAUAAGAAGGCAGAACAUGAGGAUCACCCAUGUGGGUACUCAC”, the “apparent Kd” value is, setting by setting: under setting [3], 84 nM; under setting [4], 87.1 nM.

As for “GCGUUGCACGAGAAGGCCAAUACAUGAGGAUCACCCAUGUUAAAAUGUUUUGGAGGAUAUCGAUCAUCUACAAUAAAGCAACGC”, the “apparent Kd” value by setting is: under setting [3], 12.6 nM; under setting [4], 11.6 nM.

Take “UACAGACAUGAGGAUCACCCAUGUAAGGAUAUCGGUACUGAUGGUAUAAUCUACUCAGCGAGAAGGUACAGUGU”: the “apparent Kd” value reads like this: under setting [3], 33.6 nM; under setting [4], 33.2 nM.

Regarding “GCAGCACAGUUUUACAUGAGGAUCACCCAUGUCGAUUGUUAUGAGGAUAUGCAUCGUAUGAAGAUGCAGAAGGCAUUGUGCUGC”, the “apparent Kd” value under setting [1] came out at 6.96 nM and the “apparent Kd” value under setting [2] came to 5.5 nM.

With “CUUGUGUUAGGAUAUGCGUUUCCGGUACGUCACCGGAUCUGGCAGAAGGGACAUGAGGAUCACCCAUGUUUGGC”, the “apparent Kd” value amounted to 46.6 nM under setting [3] and 30.3 nM under setting [4].

“CCUCUACAUGAGGAUCACCCAUGUGAGGAUAUGCGAGGCGCACUCGAUGAGCGCGCCGGUAGAAGGCAUGUGGU”: the “apparent Kd” value under setting [3] is 24 nM and the “apparent Kd” value under setting [4] is 55 nM.

Consider “UCUGUUCAAGGAUAUGCGUAAUGUGUUACGGCACGAGGUCUACAUGAGGAUCACCCAUGUAGAAGGUGAUCAGA”, for which the “apparent Kd” value under setting [3] turned out to be 21.5 nM and the “apparent Kd” value under setting [4] was 22.2 nM.

Regarding “AAAGAGCGAGGAUAUACGUAUCGGUGCGGCCCGCCGAUGUGACAUGAGGAUCACCCAUGUAGAAGGCGCAGAAA”, the “apparent Kd” value came out at 26.2 nM under setting [3] and 33 nM under setting [4].

Consider “UUUUUUUUUGUGAGGAUAUACUUUUUUUUUUUUUUGUAGAAGGCACAUGAGGAUCACCCAUGUUUUUUUUUCUC”, for which the “apparent Kd” value runs as follows: under setting [3], 11.7 nM; under setting [4], 11.3 nM.

On to “UUGAUUUUGUAAGGAUAUACUCUGUGAUGAAGAGUAGAAGGUACUUACAUGAGGAUCACCCAUGUUUAACGAGAUACUAAUCGU”, for which the “apparent Kd” value reads like this: under setting [1], 62.8 nM; under setting [2], 31.3 nM.

For the sequence “UGAGCCUCGUGAGGAUAUACAUGAGGAUCACCCAUGUAAUAGGAUGAACGGUGGAAACACCGAAUGUAGAAGGCACGAGGCUCA”, the “apparent Kd” value under setting [3] turned out to be 82.2 nM and the “apparent Kd” value under setting [4] stood at 869 nM.

As for “GUCGGAAACGACAAAAGUAUGGAUCCAGAAGGUAUGAAACAUGAGGAUCACCCAUGUCAAAGACAUGAGGAUAUGGAUCCAUAC”, the “apparent Kd” value came out at 32.4 nM under setting [1] and 9.54 nM under setting [2].

Consider “UAAAUGUGAGGAUAUUCGUAGUACUCGGAGACGAGUAUUACGGAGAAGGCACAUGAGGAUCACCCAUGUUCCUU”, for which the “apparent Kd” value runs as follows: under setting [3], 21.3 nM; under setting [4], 188 nM.

Take “CUCUUGUUAGGAUAUCAAACCGGCAGCGGAGCCGCCGGAAGUGAGAAGGGACAUGAGGAUCACCCAUGUAAGAA”: the “apparent Kd” value runs as follows: under setting [3], 81.6 nM; under setting [4], 256 nM.

Regarding “AAAUUCCUCACAGGAUAUCCUACAUGAGGAUCACCCAUGUACUAACUGAGCAAAUUGCAACAAAAGGAGAAGGGUGAGGUGAAG”, the “apparent Kd” value is 36.3 nM under setting [1] and 4.25 nM under setting [2].

For the sequence “UGACUGAUAUAGAAGGGUAUGUGGGAAUUACAUGAGGAUCACCCAUGUUUUAUAGGAUAUGUAUAUAGUUUUUAAUCAAGUUUA”, the “apparent Kd” value worked out at 48.2 nM under setting [3] and 36.8 nM under setting [4].

For “GUCGUGUGAGGAUAUGGAUAGACGCAGUGACAGUAAGCGACCUAGAAGGCACAUGAGGAUCACCCAUGUAUGUG”, the “apparent Kd” value came to 45.5 nM under setting [3] and 84.1 nM under setting [4].

“AUGAUGUCAGGAUAUCGUUGGCUCACUUGUGUGUGCCAGUUCGAGAAGGGACAUGAGGAUCACCCAUGUUUUUA”: the “apparent Kd” value under setting [3] amounted to 45 nM and the “apparent Kd” value under setting [4] was 252 nM.

For the sequence “UGAUCUUACAUGAGGAUCACCCAUGUAGGCCAGUAACUAACCAGAAGGCACGUAGAGUAAAACAGUGAGGAUAUGGAUGACAUA”, the “apparent Kd” value under setting [1] was 11.7 nM and the “apparent Kd” value under setting [2] is 6.32 nM.

On to “UAGCAGUAGGGAGGAUAUGCGAAAGGAAGGCCCGCAGAAGGCCUUACAUGAGGAUCACCCAUGUAGGAUGCCUGGGUGGUGCCC”, for which the “apparent Kd” value is, setting by setting: under setting [3], 13.8 nM; under setting [4], 20.3 nM.

For “CCCGCUGGAGGAUAUGCACUACGUGUGUUUUCUUUUGAGGCACAUGAGGAUCACCCAUGUAGAAGGCCACGCGG”, the “apparent Kd” value under setting [3] came to 97.6 nM and the “apparent Kd” value under setting [4] was determined as 430 nM.

Turning to “UGAUACUAAGAGAAGGUUCAAACUACAUAUUGCAUACAUGAGGAUCACCCAUGUUGGUGAAUAAGAAAGGAUAUUUUACUAUAU”, the “apparent Kd” value runs as follows: under setting [3], 48.2 nM; under setting [4], 38.2 nM.

Turning to “CCUAUGUGAGGAUAUGUCUGGUCUUCUUUUGUUUUUUACAGACAGAAGGCACAUGAGGAUCACCCAUGUCAGAC”, the “apparent Kd” value is, setting by setting: under setting [3], 16.8 nM; under setting [4], 24.4 nM.

Consider “GGUUUGCGGCAGGAUAUCCAUCCGCGGUGUGGUGGAGAAGGGCUGACAUGAGGAUCACCCAUGUGCGUCCUGUU”, for which the “apparent Kd” value came to 25.1 nM under setting [3] and 30.5 nM under setting [4].

“GGGCUCGGUGUGAGGAUAUCGGGCUCUAAAGGGCUCGAGAAGGCACAUGAGGAUCACCCAUGUAAGUCGGGCUC”: the “apparent Kd” value runs as follows: under setting [3], 14.8 nM; under setting [4], 15 nM.

With “AGAAACUACGAGAAGGACAUAUGAUUAAGACUAAACAUGAGGAUCACCCAUGUAGGAUAUCGUAGUUUCAGGAUCGUGAGAUCA”, the “apparent Kd” value reads like this: under setting [3], 7.27 nM; under setting [4], 20.1 nM.

Take “UCAUGAUAUGUAGGAUAUCACAAUAAUUGAUUAAUAUAUGAAUAUAGAAUUUGAGAAGGACAUUUACAUGAGGAUCACCCAUGU”: the “apparent Kd” value reads like this: under setting [3], 14.8 nM; under setting [4], 12.3 nM.

“GCUCGUGGACAGAAGGCGACAUGAGGAUCACCCAUGUUGGCUCGGGUAUGACCAAUCCGCAUGAUCGAGGAUAUGUCUGCGGGC”: the “apparent Kd” value came out at 419 nM under setting [3] and 19.2 nM under setting [4].

As to “AAAAAGUGAGGAUAUACAUGAGGAUCACCCAUGUAAUAAAAAAAAAGGGUGGAAGAAAGUAGAAGGCACCAAAA”, the “apparent Kd” value reads like this: under setting [3], 62.4 nM; under setting [4], 356 nM.

As to “CUUUUUUGAGGAUAUUAGUAGUAAAUAAAUAAAAUUACUACUGAGAAGGCACAUGAGGAUCACCCAUGUUCCUC”, the “apparent Kd” value under setting [3] was determined as 16.3 nM and the “apparent Kd” value under setting [4] turned out to be 26.9 nM.

Regarding “GACUUGCGCACAGGAUAUCCACGGAGCGGACGUGGAGAAGGGUGACAUGAGGAUCACCCAUGUACGUAAGUCUGGAUCACUUCC”, the “apparent Kd” value runs as follows: under setting [1], 49.9 nM; under setting [2], 37.9 nM.

Turning to “GCGACGAAAGUCGAACGAUGUAGCAGAAGGACAUGAGGAUCACCCAUGUCAGCUGUAACAGCCAUGUAGGAUAUGCUACAUCGU”, the “apparent Kd” value is, setting by setting: under setting [3], 4.18 nM; under setting [4], 5.27 nM.
